Measured values published in ChEMBL document CHEMBL1125014, “Synthesis and structure-activity relationships of new 9-N-alkyl derivatives of 9(S)-erythromycylamine” (1990).
≈ marks a conversion by molar mass, not a printed value.

Columns and labels:
Mus musculus [1] = test: ED50 value was measured by po administration against streptococcus pneumoniae infection in mice (in vivo, in experiment 1); format: functional
In short: (§1)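 Infected mice were dosed orally or subcutaneously at 1 and 5 h postinfection, 0.25 mL of antibiotic solution in 10% aqueous ethanol per dose. Tartaric acid was added where needed for solubility. Several dose concentrations were tested to give the ED50.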

Rattus norvegicus [2] = test: Plasma concentration in rats was determined by subcutaneous administration, 20 mg/kg at 2 h; format: functional, organism-based; design: dose 20 mg/kg
In short: (§2)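 Peripheral plasma antibiotic levels in rats given 20 mg/kg orally or subcutaneously. Plasma was sampled at timed points after dosing. Levels were measured by microbiological agar assay with Micrococcus luteus seeded in Antibiotic Media 1, reading zone sizes, and were calculated from a standard curve for the appropriate compound. Each value is the average of three rats per time point, in μg/mL.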

Rattus norvegicus [3] = species: Rattus norvegicus; test: Fluid concentration in kidney tissue was determined in rats at 4 h; format: functional
In short: (§3)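 Rats were gavaged at 20 mg/kg and tissues sampled 0.5–6 h after dosing. Drug was assayed microbiologically with Micrococcus luteus seeded in Antibiotic Media 1. Zone sizes were read against each compound's own standard curve. Values are the mean of three rats per time point, in μg/g.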

Mus musculus [4] = test: ED50 value was measured by po administration against streptococcus pyogenes infection in mice (in vivo, in experiment 3); format: functional
Rattus norvegicus [5] = species: Rattus norvegicus; test: Fluid concentration in liver tissue was determined in rats at 4 h; format: functional
In short: (§4)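 Rats dosed by gavage at 20 mg/kg; lung, liver, kidney, urine and serum sampled at 0.5, 1, 2, 4 and 6 h after dosing. Antibiotic measured by microbiological assay with Micrococcus luteus seeded in Antibiotic Medium 1. Zone sizes were read against the standard curve for the same compound. Each value is the average of three rats per time point.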

Mus musculus [6] = test: ED50 value was measured by sc administration against streptococcus pneumoniae infection in mice (in vivo, in experiment 3); format: functional
Mus musculus [7] = test: Plasma concentration in mice was determined by subcutaneous administration, 20 mg/kg at 2 hr; format: functional, organism-based; design: dose 20 mg/kg
In short: (§5)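 Mice given 20 mg/kg orally or subcutaneously; peripheral plasma sampled at 5, 20 and 40 min and at 1, 2 and 4 h after dosing. Microbiological assay used Micrococcus luteus seeded in Antibiotic Medium 1, with zone sizes converted by the compound's own standard curve. Each value is the average of five mice per time point.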

Rattus norvegicus [8] = species: Rattus norvegicus; test: Fluid concentration in liver tissue was determined in rats at 1 h; format: functional; in short: as §4
Rattus norvegicus [9] = species: Rattus norvegicus; test: Fluid concentration in kidney tissue was determined in rats at 2 h; format: functional; in short: as §3
Streptococcus pneumoniae [10] = test: Effective dose against mice infected with streptococcus pneumoniae after peroral administration (in vivo); format: functional; conditions: in Mus musculus, po
Mus musculus [11] = test: Plasma concentration in mice was determined by subcutaneous administration, 20 mg/kg at 4 hr; format: functional, organism-based; design: dose 20 mg/kg; in short: as §5
Rattus norvegicus [12] = species: Rattus norvegicus; test: Fluid concentration in serum tissue was determined in rats at 6 h; format: functional; in short: as §4
Mus musculus [13] = test: ED50 value was measured by sc administration against staphylococcus aureus infection in mice (in vivo, in experiment 3); format: functional
Mus musculus [14] = test: Plasma concentration in mice was determined by subcutaneous administration, 20 mg/kg at 5 min; format: functional, organism-based; design: dose 20 mg/kg; in short: as §5
Rattus norvegicus [15] = test: Plasma concentration in rats was determined by subcutaneous administration, 20 mg/kg at 4 h; format: functional, organism-based; design: dose 20 mg/kg; in short: as §2
Mus musculus [16] = test: Plasma concentration in mice was determined by subcutaneous administration, 20 mg/kg at 40 min; format: functional, organism-based; design: dose 20 mg/kg; in short: as §5
Mus musculus [17] = test: ED50 value was measured by sc administration against streptococcus pyogenes infection in mice (in vivo, in experiment 1); format: functional; in short: as §1
Rattus norvegicus [18] = species: Rattus norvegicus
Rattus norvegicus [19] = species: Rattus norvegicus; test: Fluid concentration in lung tissue was determined in rats at 6 h; format: functional; in short: as §4
Mus musculus [20] = test: ED50 value was measured by sc administration against streptococcus pneumoniae infection in mice (in vivo, in experiment 1); format: functional; in short: as §1
Mus musculus [21] = test: ED50 value was measured by po administration against streptococcus pyogenes infection in mice (in vivo, in experiment 1); format: functional; in short: as §1
Rattus norvegicus [22] = species: Rattus norvegicus; test: Fluid concentration in lung tissue was determined in rats at 0.5 h; format: functional; in short: as §4
Mus musculus [23] = test: ED50 value was measured by po administration against staphylococcus aureus infection in mice (in vivo, in experiment 3); format: functional
Rattus norvegicus [24] = species: Rattus norvegicus; test: Fluid concentration in lung tissue was determined in rats at 4 h; format: functional; in short: as §4
Streptococcus pneumoniae [25] = test: MIC value measured against streptococcus pneumoniae Park1; format: functional
Streptococcus pyogenes [26] = test: Effective dose against mice infected with streptococcus pyogenes after peroral administration (in vivo); format: functional; conditions: in Mus musculus, po
Rattus norvegicus [27] = species: Rattus norvegicus; test: Fluid concentration in liver tissue was determined in rats at 0.5 h; format: functional; in short: as §3
Mus musculus [28] = test: ED50 value was measured by po administration against streptococcus pneumoniae infection in mice (in vivo, in experiment 3); format: functional
Streptococcus pyogenes [29] = test: MIC value measured against streptococcus pyogenes C203; format: functional
Mus musculus [30] = test: Plasma concentration in mice was determined by subcutaneous administration, 20 mg/kg at 1 hr; format: functional, organism-based; design: dose 20 mg/kg; in short: as §5
Rattus norvegicus [31] = species: Rattus norvegicus; remark: listed apart in the source
Staphylococcus aureus [32] = test: Effective dose against mice infected with Staphylococcus aureus after peroral administration (in vivo); format: functional; conditions: in Mus musculus, po
Mus musculus [33] = test: ED50 value was measured by sc administration against staphylococcus aureus infection in mice (in vivo, in experiment 1); format: functional; in short: as §1
Rattus norvegicus [34] = species: Rattus norvegicus; test: Fluid concentration in lung tissue was determined in rats at 2 h; format: functional; in short: as §4
Haemophilus influenzae = test: MIC value was measured against haemophilus influenzae CL; format: functional
[35] = tested on: Staphylococcus epidermidis; test: microbe, parasite or virus in culture; format: functional
Mus musculus [36] = test: Plasma concentration in mice was determined by subcutaneous administration, 20 mg/kg at 20 min; format: functional, organism-based; design: dose 20 mg/kg; in short: as §5
Staphylococcus aureus [37] = test: MIC value measured against staphylococcus aureus X1; format: functional
Rattus norvegicus [38] = species: Rattus norvegicus; test: Fluid concentration in lung tissue was determined in rats at 1 h; format: functional; in short: as §4
Rattus norvegicus [39] = species: Rattus norvegicus; test: Fluid concentration in urine tissue was determined in rats at 6 h; format: functional; in short: as §4
Rattus norvegicus [40] = species: Rattus norvegicus; test: Fluid concentration in kidney tissue was determined in rats at 1 h; format: functional; in short: as §3
Rattus norvegicus [41] = test: Plasma concentration in rats was determined by oral administration, 20 mg/kg at 40 min; format: functional, organism-based; design: dose 20 mg/kg; in short: as §2
Mus musculus [42] = test: ED50 value was measured by po administration against staphylococcus aureus infection in mice (in vivo, in experiment 1); format: functional; in short: as §1

## CCCN[C@@H]1[C@H](C)[C@@H](O)[C@](C)(O)[C@@H](CC)OC(=O)[C@H](C)[C@@H](OC2CC(C)(OC)C(O)C(C)O2)[C@H](C)[C@@H](OC2OC(C)CC(N(C)C)C2O)[C@](C)(O)C[C@H]1C (stereo partly drawn)
Mus musculus [1]
  ED50: 14 mg/kg
Rattus norvegicus [2]
  Plasma concentration: 0.18 µg/mL
Rattus norvegicus [3]
  Activity: 4.28 µg/mL
Mus musculus [4]
  ED50: 6 mg/kg
Rattus norvegicus [5]
  Activity: 3.06 µg/mL
Mus musculus [6]
  ED50: 1.8 mg/kg
Mus musculus [7]
  Plasma concentration: 0.11 µg/mL
Rattus norvegicus [8]
  Activity: 0.17 µg/mL
Rattus norvegicus [9]
  Activity: 3.25 µg/mL
Streptococcus pneumoniae [10]
  ED50: 7 mg/kg
Mus musculus [11]
  Plasma concentration: 0.06 µg/mL
Rattus norvegicus [12]
  Activity: 0.05 µg/mL
Mus musculus [13]
  ED50: 6.1 mg/kg
Mus musculus [14]
  Plasma concentration: 1.58 µg/mL
Rattus norvegicus [15]
  Plasma concentration: 0.23 µg/mL
Mus musculus [16]
  Plasma concentration: 0.47 µg/mL
Mus musculus [17]
  ED50: 1.7 mg/kg
Rattus norvegicus [18]
  Plasma concentration: 0.08 µg/mL
Rattus norvegicus [19]
  Activity: 5.08 µg/mL
Mus musculus [20]
  ED50: 1.6 mg/kg
Mus musculus [21]
  ED50: 9 mg/kg
Rattus norvegicus [22]
  Activity: 0.31 µg/mL
Mus musculus [23]
  ED50: 13 mg/kg
Rattus norvegicus [24]
  Activity: 5.46 µg/mL
Streptococcus pneumoniae [25]
  MIC: 0.015 mg/L (≈ 0.0193 µM)
Streptococcus pyogenes [26]
  ED50: 3 mg/kg
Rattus norvegicus [27]
  Activity: 0.08 µg/mL
Mus musculus [28]
  ED50: 6 mg/kg
Streptococcus pyogenes [29]
  MIC: 0.03 mg/L (≈ 0.0386 µM)
Mus musculus [30]
  Plasma concentration: 0.39 µg/mL
Rattus norvegicus [31]
  Plasma concentration: 0.04 µg/mL
Staphylococcus aureus [32]
  ED50: 12 mg/kg
Mus musculus [33]
  ED50: 4.7 mg/kg
Rattus norvegicus [34]
  Activity: 4.9 µg/mL
Haemophilus influenzae
  MIC: 0.5 mg/L (≈ 0.643 µM)
[35]
  MIC: 0.12 mg/L (≈ 0.154 µM)
Mus musculus [36]
  Plasma concentration: 0.75 µg/mL
Staphylococcus aureus [37]
  MIC: 0.25 mg/L (≈ 0.322 µM)
Rattus norvegicus [38]
  Activity: 2.25 µg/mL
Rattus norvegicus [39]
  Activity: 11.3 µg/mL
Rattus norvegicus [40]
  Activity: 0.31 µg/mL
Rattus norvegicus [41]
  Plasma concentration: 0.01 µg/mL
Mus musculus [42]
  ED50: 19 mg/kg
